# How the values were obtained:
# [1] = test system: SW-480 colon cancer cells; assay: Effect of GLUT1 inhibitors on internalization of BLM-Cy5**; assay type: cell-based; conditions: pretreatment with different concentrations of inhibitor, 37 °C, 2 h, then 25 μM dye-labeled conjugate 44; 2 s exposure
# Outline: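 SW480 cells kept in RPMI 1640 with 10% FBS and 1% pen-strep at 37 °C, 5% CO2. Seeded on glass chamber slides at 5000 cells/well for 48 h. At 70% confluence, rinsed with PBS and switched to phenol-red-free RPMI. Pretreated 2 h at 37 °C with cytochalasin B or phloretin, then 25 μM Cy5-labeled conjugate for 1 h at 37 °C. PBS-washed, fixed 5 min in 4% paraformaldehyde, DAPI-mounted, imaged through Cy5 filter with 40× oil objective; cells counted.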
# [2] = test system: DU145 human prostate cancer cells; assay: MTT cytotoxicity assay; assay type: cell-based; conditions: 24 h incubation, four concentrations, 5% DMSO, MTT read at 560 nm
# Outline: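 DU145 cells grown in log phase in MEM with 10% FBS and 1% pen-strep. Trypsinized, seeded at 5000 cells/well and incubated 24 h. Medium replaced with compound-containing medium (5% DMSO final) for 24 h. MTT solution (5 mg/mL in PBS, pH 7.4) added for 3 h at 37 °C. Crystals dissolved in DMSO; absorbance read at 560 nm, reference 670 nm. Viability = OD560/[OD560(positive control) − OD560(negative control)], with linear fit.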
# supercoiled DNA = conditions: relative to BLM; cited from earlier work
# [3] = test system: supercoiled pSP64 plasmid DNA; assay: Relaxation of supercoiled pSP64 plasmid DNA by Fe; assay type: biochemical; conditions: Fe(II) chelate; pSP64, 50 mM Tris-HCl pH 8.0, 25 °C, 30 min; agarose gel
# Outline: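 200 ng supercoiled pSP64 treated with freshly prepared Fe2+ (from ferrous ammonium sulfate) plus compound at 2 or 4 μM, in 50 mM Tris-HCl pH 8.0, 25 °C for 30 min. Quenched with glycerol/bromophenol blue loading buffer. Run on 1% agarose gel in 9 mM Tris-borate pH 8.3 with 320 μM Na2EDTA, 96 V for 2 h. Stained 1 h with 0.5 μg/mL ethidium bromide, destained in water, viewed under UV. Cleaved DNA given as percent of total per lane.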
Molecule,inhibition of BLM-Cy5** (44) binding/uptake [1],"cytotoxicity toward cultured DU145 cells (cell viability, MTT) [2]",double-strand DNA cleavage (supercoiled DNA),"potency of supercoiled DNA relaxation, fold less than for BLM (supercoiled DNA)",extent of double-strand cleavage of plasmid DNA [3]
O=C(CCc1ccc(O)cc1)c1c(O)cc(O)cc1O [phloretin],substantial and dose-dependent inhibition,–,–,–,–
C=C1[C@@H](C)[C@H]2[C@H](Cc3ccccc3)NC(=O)[C@]23OC(=O)/C=C/[C@H](O)CCC[C@@H](C)C/C=C/[C@H]3[C@@H]1O [cytochalasin B],substantial and dose-dependent inhibition,–,–,–,–
bleomycin A5 [BLM A5],–,the most potent of the derivatives tested,–,–,–
deglycobleomycin A5 [deglycoBLM A5],–,cytotoxic to DU145 cells but much less so than BLM A5,much less double-strand cleavage is apparent,2–3 fold,minimal double-strand cleavage of plasmid DNA

# From paper PMC4183664 (Journal of the American Chemical Society, 2014)
